# Results as given in ChEMBL document CHEMBL2331229, “Extracellular signal-regulated kinases (ERK) inhibitors from Aristolochia yunnanensis” (J Nat Prod, 2013).
# Calls of active or inactive are those of the source. The rule behind the calls is not given here.
# What was measured:
# [1] = molecular target: c-Jun N-terminal kinase, JNK (Homo sapiens) (UniProt P45983+P53779+P45984); test: Inhibition of JNK phosphorylation in human HeLa cells at 20 uM after 3 hrs by Western blotting analysis; format: cell-based
# How it was run: (§1)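 HeLa cells exposed to 20 μM compound for 3 h. Lysed in Tris pH 7.4/NaCl/NP-40/deoxycholate/SDS buffer with protease and phosphatase inhibitors, protein by BCA. Then 20 μg protein on 8–10% SDS-PAGE, transferred to nitrocellulose and blocked with 5% milk. Primary antibodies overnight at 4 °C, detection by chemiluminescence. Phospho-ERK1/2, -JNK and -p38 quantified by densitometry (n = 3, ANOVA).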
# [2] = molecular target: MAP kinase p38 (Homo sapiens) (UniProt O15264+Q15759+Q16539+P53778); test: Inhibition of p38 phosphorylation in human HeLa cells at 20 uM after 3 hrs by Western blotting analysis; format: cell-based; how it was run: as §1
# [3] = molecular target: T1, Mitogen-activated protein kinase; ERK1/ERK2 (Homo sapiens) (UniProt P27361+P28482); test: Inhibition of ERK1/2 phosphorylation in human HeLa cells at 20 uM after 3 hrs by Western blotting analysis; format: cell-based; how it was run: as §1
# T1 sequence (P27361 whole entry, looked up): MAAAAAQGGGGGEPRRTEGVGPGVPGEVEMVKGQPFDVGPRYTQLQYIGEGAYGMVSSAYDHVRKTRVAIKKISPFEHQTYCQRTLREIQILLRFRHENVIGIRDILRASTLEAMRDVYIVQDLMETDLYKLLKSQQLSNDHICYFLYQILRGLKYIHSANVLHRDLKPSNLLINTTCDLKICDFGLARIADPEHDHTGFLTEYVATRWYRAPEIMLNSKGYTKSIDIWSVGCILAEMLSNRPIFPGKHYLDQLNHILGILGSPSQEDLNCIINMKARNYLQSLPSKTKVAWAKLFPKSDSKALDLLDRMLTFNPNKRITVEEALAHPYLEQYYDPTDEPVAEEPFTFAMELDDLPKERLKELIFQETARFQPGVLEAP
# T1 sequence (P28482 whole entry, looked up): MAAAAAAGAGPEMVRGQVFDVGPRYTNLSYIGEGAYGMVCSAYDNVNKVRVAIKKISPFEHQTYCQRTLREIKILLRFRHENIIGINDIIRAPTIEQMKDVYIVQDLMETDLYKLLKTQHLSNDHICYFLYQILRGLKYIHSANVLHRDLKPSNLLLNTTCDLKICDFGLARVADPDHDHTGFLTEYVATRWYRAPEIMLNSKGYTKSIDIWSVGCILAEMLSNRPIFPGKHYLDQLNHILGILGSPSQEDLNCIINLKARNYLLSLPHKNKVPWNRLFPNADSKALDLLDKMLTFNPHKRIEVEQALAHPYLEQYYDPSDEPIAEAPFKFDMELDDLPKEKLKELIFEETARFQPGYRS
# [4] = molecular target: T1, Mitogen-activated protein kinase; ERK1/ERK2 (Homo sapiens); test: Inhibition of ERK1/2 phosphorylation in human HeLa cells after 3 hrs by Western blotting analysis; format: cell-based
# How it was run: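 HeLa cells exposed to compound at indicated concentrations (2.5 to 40 μM range) for 3 h, with PD98059 as positive control. Lysate protein (20 μg) was run on SDS-PAGE and Western blotted for phospho-ERK1/2. Blots were quantified by densitometry (n = 3, ANOVA).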
# HeLa = test: Cytotoxicity against human HeLa cells assessed as decrease in cell viability at 50 uM after 48 hrs by WST-8-based colorimetric assay; format: functional
# How it was run: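 HeLa cells in 96-well plates given 50 μM compound for 48 h. Viability read with CCK-8: phenol red-free DMEM containing 10% WST-8 added, 1 h at 37 °C, then OD at 450 nm. Computed from the mean of three wells (n = 3, ANOVA).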
inhibition [1],inhibition [2],inhibition [3],inhibition [4],SMILES,Activity (HeLa)
inactive,inactive,Active,–,C=C(C)[C@H]1CC[C@]2(C)[C@@H]([N+](=O)[O-])CC[C@@]23C(=O)O[C@@H]1[C@@H]3O,–
inactive,inactive,Active,–,C=C(C)[C@H]1CC/C(C)=C/CCC2=C[C@H]1OC2=O,–
inactive,inactive,Active,–,C=C(C)[C@H]1CCC(=C)[C@@H](O)CCC2=C[C@H]1OC2=O,–
inactive,inactive,Active,–,C/C1=C\CC/C(C=O)=C\[C@H]2[C@@H](C[C@H]1O)C2(C)C,–
inactive,inactive,Active,–,CC(=O)OC[C@]1(C)[C@@H]2/C=C(/C=O)CC/C=C(\C)CC[C@H]21,–
inactive,inactive,Active,–,CC1(C)[C@@H]2CC[C@@]3(C)O[C@@H]3CC/C(C=O)=C\[C@@H]21,–
inactive,inactive,Active,–,C/C1=C\CCC2=CC(O)(C/C(C)=C/CC1)OC2=O (racemic),inactive
inactive,inactive,–,Dose-dependent effect,C/C1=C\CCC2=C[C@H](C/C(C)=C/CC1)OC2=O,–
inactive,inactive,Active,–,C/C1=C\CC/C(C=O)=C\[C@@H]2[C@@H](CC1)C2(C)C,–

# Further lines, the compound ahead of its results:
SMILES,inhibition [1],inhibition [2],inhibition [3],inhibition [4],Activity (HeLa)
C[C@@H]1CC(=O)C=C2CC[C@@H]3[C@@H](C3(C)C)[C@]21C,inactive,inactive,–,Dose-dependent effect,–
CC(=O)O[C@H]1/C=C(\C=O)CC/C=C(\C)CC/C=C(\C)C1,–,–,–,–,Active
C/C1=C\CC/C(C=O)=C\[C@@H]2[C@@H](CC1)[C@]2(C)CO,–,–,–,–,Active
COc1cccc(-c2cc(=O)c3ccccc3o2)c1N,–,–,Active,–,–
COC(=O)[C@]1(C)[C@@H]2/C=C(/C=O)CC/C=C(\C)CC[C@H]21,–,–,–,–,Active
C=C(C)[C@H]1C/C=C(\C)[C@@H](O)CCC2=C[C@H]1OC2=O,–,–,–,–,Active
